# Measurements: ChEMBL document CHEMBL5303300, “EUbOPEN Chemogenomics Library - Multiplex” (2023)
# Values joined by “and” are separate entries in the source; they are usually repeats but may differ in a detail not shown here. Identical values can stand only once.
# System: U2OS
# Assay: Multiplex assay against U2OS
# Type: toxicity, cell-based
# Conditions: human, number of replicates 2
# Summary of the method: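 Per cents of healthy-nucleus cells form the tubulin, mitochondrial-mass and membrane-permeability phenotype values. Live cells were stained at seeding with Hoechst33342, BioTracker Green Microtubule Cytoskeleton Dye, MitoTracker Red and Annexin V Alexa Fluor 680. After compound addition they were imaged on a CQ1 microscope at 37°C and 5% CO2, and CellPathfinder machine-learning gating split them into Hoechst high-intensity objects or normal cells, normal cells into healthy, pyknosed or fragmented nuclei, and pyknosed cells into mitotic or apoptotic.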
# [1] = 12 h, 1 µM, compound concentration 1 uM
# [2] = 12 h, 10 µM, compound concentration 10 uM
# [3] = 24 h, 1 µM, compound concentration 1 uM
# [4] = 24 h, 10 µM, compound concentration 10 uM
# [5] = 48 h, 1 µM, compound concentration 1 uM
# [6] = 48 h, 10 µM, compound concentration 10 uM
compound,measurement,setting,value
CC(C)NC(=O)[C@H]1CCC[C@H]1Nc1nc(Nc2ccc(C(=O)N(C)C3CCN(C)CC3)cc2)ncc1Cl,Population Apoptotic (%),[1],75% and 60%
same,Population Fragmented Nuclei (%),[1],17% and 6%
same,Population Healthy Nuclei (%),[1],72% and 81%
same,Population Hoechst High Intensity Objects (%),[1],0%
same,Population Membrane Permeable-Phenotype (%),[1],0% and 2%
same,Population Mitochondria Different-Phenotype (%),[1],0%
same,Population Mitotic Cells (%),[1],25% and 40%
same,Population Normal (%),[1],100% and 99%
same,Population Pyknosed Nuclei (%),[1],10% and 12%
same,Population Tubulin-Different-Phenotype (%),[1],65% and 57%
same,Population Apoptotic (%),[2],100% and 69%
same,Population Healthy Nuclei (%),[2],65% and 73%
same,Population Hoechst High Intensity Objects (%),[2],0%
same,Population Membrane Permeable-Phenotype (%),[2],13% and 18%
same,Population Mitochondria Different-Phenotype (%),[2],0% and 15%
same,Population Normal (%),[2],100%
same,Population Pyknosed Nuclei (%),[2],8% and 20%
same,Population Tubulin-Different-Phenotype (%),[2],40% and 36%
same,Population Apoptotic (%),[3],42% and 87%
same,Population Fragmented Nuclei (%),[3],8% and 3%
same,Population Healthy Nuclei (%),[3],70% and 83%
same,Population Hoechst High Intensity Objects (%),[3],0%
same,Population Membrane Permeable-Phenotype (%),[3],4% and 1%
same,Population Mitochondria Different-Phenotype (%),[3],0%
same,Population Normal (%),[3],100%
same,Population Pyknosed Nuclei (%),[3],20% and 12%
same,Population Tubulin-Different-Phenotype (%),[3],58% and 61%
same,Population Apoptotic (%),[4],75% and 82%
same,Population Healthy Nuclei (%),[4],43% and 65%
same,Population Hoechst High Intensity Objects (%),[4],0%
same,Population Membrane Permeable-Phenotype (%),[4],15% and 13%
same,Population Mitochondria Different-Phenotype (%),[4],46% and 31%
same,Population Mitotic Cells (%),[4],25% and 17%
same,Population Normal (%),[4],100%
same,Population Pyknosed Nuclei (%),[4],13% and 28%
same,Population Tubulin-Different-Phenotype (%),[4],53% and 45%
same,Population Apoptotic (%),[5],72% and 90%
same,Population Fragmented Nuclei (%),[5],10% and 18%
same,Population Healthy Nuclei (%),[5],64% and 58%
same,Population Hoechst High Intensity Objects (%),[5],0%
same,Population Membrane Permeable-Phenotype (%),[5],5% and 0%
same,Population Mitochondria Different-Phenotype (%),[5],0%
same,Population Mitotic Cells (%),[5],27% and 10%
same,Population Normal (%),[5],99% and 100%
same,Population Pyknosed Nuclei (%),[5],24% and 23%
same,Population Tubulin-Different-Phenotype (%),[5],68% and 48%
same,Population Apoptotic (%),[6],90% and 89%
same,Population Hoechst High Intensity Objects (%),[6],0%
same,Population Membrane Permeable-Phenotype (%),[6],0% and 25%
same,Population Mitotic Cells (%),[6],10%
same,Population Normal (%),[6],100% and 99%
same,Population Pyknosed Nuclei (%),[6],38% and 51%
same,Population Tubulin-Different-Phenotype (%),[6],50% and 52%
O=C(Nc1ccnc(NC(=O)C2CC2)c1)c1c(Cl)cccc1Cl,Population Apoptotic (%),[1],33% and 84%
same,Population Hoechst High Intensity Objects (%),[1],0%
same,Population Membrane Permeable-Phenotype (%),[1],4% and 3%
same,Population Mitochondria Different-Phenotype (%),[1],0% and 4%
same,Population Normal (%),[1],100%
same,Population Tubulin-Different-Phenotype (%),[1],81% and 83%
same,Total Cell Count,[1],114 and 143
same,Population Apoptotic (%),[2],60% and 58%
same,Population Healthy Nuclei (%),[2],36% and 74%
same,Population Hoechst High Intensity Objects (%),[2],0%
same,Population Mitochondria Different-Phenotype (%),[2],14% and 0%
same,Population Mitotic Cells (%),[2],40% and 41%
same,Population Normal (%),[2],100%
same,Population Pyknosed Nuclei (%),[2],26% and 19%
same,Population Tubulin-Different-Phenotype (%),[2],71% and 58%
same,Population Apoptotic (%),[3],60% and 90%
same,Population Hoechst High Intensity Objects (%),[3],0%
same,Population Membrane Permeable-Phenotype (%),[3],4% and 3%
same,Population Mitochondria Different-Phenotype (%),[3],0% and 2%
same,Population Normal (%),[3],99% and 100%
same,Population Pyknosed Nuclei (%),[3],3% and 12%
same,Population Tubulin-Different-Phenotype (%),[3],76% and 90%
same,Total Cell Count,[3],131 and 182
same,Population Apoptotic (%),[4],66% and 87%
same,Population Healthy Nuclei (%),[4],32% and 62%
same,Population Hoechst High Intensity Objects (%),[4],0%
same,Population Mitochondria Different-Phenotype (%),[4],10% and 0%
same,Population Mitotic Cells (%),[4],33% and 12%
same,Population Normal (%),[4],100%
same,Population Pyknosed Nuclei (%),[4],19% and 29%
same,Population Tubulin-Different-Phenotype (%),[4],70% and 66%
same,Population Apoptotic (%),[5],75% and 76%
same,Population Healthy Nuclei (%),[5],32% and 82%
same,Population Hoechst High Intensity Objects (%),[5],0%
same,Population Membrane Permeable-Phenotype (%),[5],5% and 1%
same,Population Mitochondria Different-Phenotype (%),[5],2% and 1%
same,Population Mitotic Cells (%),[5],25% and 23%
same,Population Normal (%),[5],99% and 100%
same,Population Pyknosed Nuclei (%),[5],3% and 10%
same,Population Tubulin-Different-Phenotype (%),[5],89% and 92%
same,Population Apoptotic (%),[6],100% and 80%
same,Population Hoechst High Intensity Objects (%),[6],0%
same,Population Membrane Permeable-Phenotype (%),[6],16% and 14%
same,Population Mitochondria Different-Phenotype (%),[6],16% and 6%
same,Population Mitotic Cells (%),[6],0% and 20%
same,Population Normal (%),[6],100% and 99%
same,Population Pyknosed Nuclei (%),[6],23% and 35%
same,Population Tubulin-Different-Phenotype (%),[6],50% and 68%
